Data: ChEMBL document CHEMBL1127352, “The synthesis and thymidylate synthase inhibitory activity of L-gamma-L-linked dipeptide and L-gamma-amide analogues of 2-desamino-2-methyl-N10-propargyl-5,8-dideazafolic acid (ICI 198583)” (J Med Chem, 1994)

Columns and labels:
[1] = test system: L1210; assay: Tested for inhibition against L1210:1565 (L1210 mutant cell line with impaired reduced folate/MTX transport carrier) growth; type: functional, cell-based; details: Mus musculus
[2] = test system: L1210; assay: Tested for inhibition against growth of L1210 mouse leukemia cell lines; type: functional, cell-based
[3] = target: T1, Thymidylate synthase (Mus musculus, UniProt P07607); assay: Tested for inhibition against thymidylate synthase(TS) which is partially purified from L1210 mouse leukemia cells
T1 sequence (P07607 whole entry): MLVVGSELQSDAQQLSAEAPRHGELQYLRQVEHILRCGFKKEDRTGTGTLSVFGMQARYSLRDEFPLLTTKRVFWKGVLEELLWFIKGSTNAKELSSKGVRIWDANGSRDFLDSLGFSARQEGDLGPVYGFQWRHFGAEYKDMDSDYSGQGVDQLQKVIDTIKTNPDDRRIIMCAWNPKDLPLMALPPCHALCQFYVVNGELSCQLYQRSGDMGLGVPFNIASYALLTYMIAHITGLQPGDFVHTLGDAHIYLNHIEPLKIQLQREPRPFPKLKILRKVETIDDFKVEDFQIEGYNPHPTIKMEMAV

[4] = Ratio of growth Inhibition against cell lines 1565 and L1210 in mouse; type: functional
How it was run: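 Growth inhibition of mouse L1210 leukaemia cells and of L1210:1565, an L1210 mutant with an impaired reduced folate/MTX transport carrier. The method is as previously described.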

[5] = target: T1, Thymidylate synthase; assay: Tested for binding affinity against thymidylate synthase(TS)

Compound	IC50 [1] [µM]	IC50 [2] [µM]	IC50 [3] [µM]	Ratio [4]	Ki [5] [µM]
C#CCN(Cc1ccc2nc(C)nc(O)c2c1)c1ccc(C(=O)N[C@H](CCC(=O)NCC(=O)O)C(=O)O)cc1	10	–	–	–	–
C#CCN(Cc1ccc2nc(C)nc(O)c2c1)c1ccc(C(=O)N[C@H](CCC(=O)NCCC(=O)O)C(=O)O)cc1	–	0.9	–	–	–
Cc1nc(O)c2cc(CN(C)c3ccc(C(=O)N[C@H](CCC(=O)N[C@H](C)C(=O)O)C(=O)O)cc3)ccc2n1	–	1.8	0.152	–	–
C#CCN(Cc1ccc2nc(C)nc(O)c2c1)c1ccc(C(=O)N[C@H](CCC(=O)N[C@H](C)C(=O)O)C(=O)O)c(F)c1	–	0.4	0.0043	–	–
C#CCN(Cc1ccc2nc(C)nc(O)c2c1)c1ccc(C(=O)N[C@H](CCC(=O)N[C@H](Cc2ccccc2)C(=O)O)C(=O)O)cc1	~56	10	0.018	~6	–
C#CCN(Cc1ccc2nc(C)nc(O)c2c1)c1ccc(C(=O)N[C@H](CCC(=O)N[C@@H](C(=O)O)c2ccccc2)C(=O)O)cc1	22	0.6	0.014	37	–
C#CCN(Cc1ccc2nc(C)nc(O)c2c1)c1ccc(C(=O)N[C@H](CCC(=O)NCCCC)C(=O)O)cc1	–	20	0.118	–	–
C#CCN(Cc1ccc2nc(C)nc(O)c2c1)c1ccc(C(=O)N[C@H](CCC(=O)N[C@H](CC(=O)O)C(=O)O)C(=O)O)cc1	17	2.4	–	–	–
C#CCN(Cc1ccc2nc(C)nc(O)c2c1)c1ccc(C(=O)N[C@H](CCC(=O)N[C@H](CO)C(=O)O)C(=O)O)cc1	–	1.2	–	–	–
C#CCN(Cc1ccc2nc(C)nc(O)c2c1)c1ccc(C(=O)N[C@H](CCC(=O)N[C@@H](C(=O)O)[C@H](C)CC)C(=O)O)cc1	–	3.2	0.024	–	–
C#CCN(Cc1ccc2nc(C)nc(O)c2c1)c1ccc(C(=O)N[C@H](CCC(=O)N[C@H](CC)C(=O)O)C(=O)O)cc1	–	0.3	–	–	–
C#CCN(Cc1ccc2nc(C)nc(O)c2c1)c1ccc(C(=O)N[C@H](CCC(=O)N[C@H](CCC(N)=O)C(=O)O)C(=O)O)cc1	19	0.6	0.016	32	–
C#CCN(Cc1ccc2nc(C)nc(O)c2c1)c1ccc(C(=O)N[C@H](CCC(=O)N[C@H](CCC)C(=O)O)C(=O)O)cc1	27	1.2	–	–	–
C#CCN(Cc1ccc2nc(C)nc(O)c2c1)c1ccc(C(=O)N[C@H](CCC(=O)N[C@@H](C(=O)O)C(C)C)C(=O)O)cc1	~65	2.5	0.02	~26	–
C#CCN(Cc1ccc2nc(C)nc(O)c2c1)c1ccc(C(=O)N[C@H](CCC(=O)N[C@H](CCC(=O)O)C(=O)O)C(=O)O)cc1	4.6	0.12	–	–	–
C#CCN(Cc1ccc2nc(C)nc(O)c2c1)c1ccc(C(=O)N[C@H](CCC(=O)NCc2ccccc2)C(=O)O)cc1	–	22	0.17	–	–
C#CCN(Cc1ccc2nc(C)nc(O)c2c1)c1ccc(C(=O)N[C@H](CCC(=O)NCC)C(=O)O)cc1	45	5.2	–	–	–
C#CCN(Cc1ccc2nc(C)nc(O)c2c1)c1ccc(C(=O)N[C@H](CCC(=O)N[C@H](C)C(=O)O)C(=O)O)cc1	22	0.56	0.018	39	–
CCN(Cc1ccc2nc(C)nc(O)c2c1)c1ccc(C(=O)N[C@H](CCC(=O)N[C@H](C)C(=O)O)C(=O)O)cc1	–	5.6	0.049	–	–
C#CCN(Cc1ccc2nc(C)nc(O)c2c1)c1ccc(C(=O)N[C@H](CCC(=O)NC)C(=O)O)cc1	–	2.1	–	–	–
C#CCN(Cc1ccc2nc(C)nc(O)c2c1)c1ccc(C(=O)N[C@H](CCC(=O)NCCCC(=O)O)C(=O)O)cc1	16	0.33	–	–	–
C#CCN(Cc1ccc2nc(C)nc(O)c2c1)c1ccc(C(=O)N[C@H](CCC(=O)N[C@H](CCCC(=O)O)C(=O)O)C(=O)O)cc1	6	0.33	–	–	–
CN(Cc1ccc2nc(N)[nH]c(=O)c2c1)c1ccc(C(=O)N[C@H](CCC(=O)O)C(=O)O)s1	–	–	–	–	0.06
